This note sets out measurements from ChEMBL document CHEMBL1158484 (J Med Chem, 2009).

The subject of series [1] is Trypanosoma brucei rhodesiense. The series can be described thus: Antitrypanosomal activity against bloodstream Trypanosoma brucei rhodesiense STIB900 infected in NMRI mouse assessed as survival rate at 5 mg/kg, ip administered 4 consecutive days from day 3 to 6 postinfection. The format is functional. The settings on record: route intraperitoneal. The procedure, abridged:
(§1)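 Female NMRI mice infected ip with 2×10^4 STIB900 bloodstream forms. Groups of four treated on days 3–6 postinfection. Compounds in DMSO diluted with water to a final 10% DMSO. Untreated infected controls. Tail blood checked for parasitemia to day 60. Surviving aparasitemic mice at day 60 scored cured; mean survival time in days from recorded deaths.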

Series [2] concerns Plasmodium falciparum. As to the kind of experiment: Antiplasmodial activity after 48 hrs against chloroquine-resistant Plasmodium falciparum K1 infected human erythrocytes by [3H]hypoxanthine uptake. The format is functional, organism-based.
Series [3] concerns Leishmania donovani. The series can be described thus: Antileishmanial activity against axenic amastigotes of Leishmania donovani MHOM/SD/62/1S-CL2D after 72 hrs. The format is functional, organism-based. In short, it runs like this:
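Axenic amastigotes (adapted from promastigotes), 6×10^4 per well, amastigote medium, 37 °C. 2-fold compound dilutions; 72 h at 37 °C, humidified 5% CO2. Growth read by tetrazolium CellTiter absorbance at 490 nm several hours after reagent addition. IC50 from four-parameter dose–response fit. DMSO ≤1%.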

Series [4] concerns Trypanosoma brucei rhodesiense. The series can be described thus: Antitrypanosomal activity against bloodstream Trypanosoma brucei rhodesiense STIB900 after 70 hrs by alamar blue assay. The format is functional, organism-based. Conditions: STIB900, 70 h. In short, it runs like this: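 Bloodstream forms, 2000 per well, in supplemented MEM with Earle's salts (0.2 mM 2-mercaptoethanol, 1 mM pyruvate, 0.5 mM hypoxanthine, 15% heat-inactivated horse serum). Serial dilutions, 70 h at 37 °C, 5% CO2. IC50 from sigmoidal curves; two independent runs in duplicate. DMSO ≤1%.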

Series [5] is described as follows: Selectivity index, ratio of IC50 for rat L6 cells to IC50 for axenic amastigotes of Leishmania donovani MHOM/SD/62/1S-CL2D. The settings on record: read-out: Ratio IC50. The series is classed as toxicity, cell-based. In short, it runs like this: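 Ratio of L6 IC50 to L. donovani IC50. L6: 4000 cells in RPMI 1640 with 10% FBS, 70 h at 37 °C, then Alamar blue 2–3 h, fluorescence 536/588 nm. Leishmania: 6×10^4 axenic amastigotes per well, 2-fold dilutions, 72 h at 37 °C in 5% CO2, tetrazolium CellTiter read at 490 nm. IC50 from a four-parameter dose–response fit.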

Series [6] relates to L6. As to the kind of experiment: Cytotoxicity against rat L6 cells after 70 hrs by alamar blue assay. Conditions: L6, 70 h. The series is classed as cell-based.
Series [7] in a line: Selectivity index, ratio of IC50 for rat L6 cells to IC50 for bloodstream Trypanosoma brucei rhodesiense STIB900. The settings on record: read-out: Ratio IC50. The format is toxicity, cell-based.
Series [8] in a line: Selectivity index, ratio of IC50 for rat L6 cells to IC50 for chloroquine-resistant Plasmodium falciparum K1. The series is classed as toxicity, cell-based. Conditions: read-out: Ratio IC50. In short, it runs like this:
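Ratio of L6 IC50 to P. falciparum K1 IC50. L6: 4000 cells, 70 h at 37 °C, Alamar blue fluorescence. Parasites: infected human erythrocytes (1.25% hematocrit, 0.3% parasitemia) in low-O2 gas for 48 h, then [3H]-hypoxanthine for 24 h, uptake counted. Sigmoidal IC50s, two independent runs in duplicate.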

Series [9] relates to Trypanosoma brucei rhodesiense. The series can be described thus: Antitrypanosomal activity against bloodstream Trypanosoma brucei rhodesiense STIB900 infected in NMRI mouse assessed as parasite free mouse survival at 5 mg/kg, ip administered for 4 consecutive days from day 3 to 6 postinfection measured up to 60 days. The format is functional, organism-based. More on the design: dose 5 mg/kg. The procedure, abridged:
(§2)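 Female NMRI mice infected ip with 2×10^4 STIB900 bloodstream forms; groups of four dosed on 4 consecutive days, days 3-6 postinfection. Compounds in DMSO diluted with water to 10% DMSO. Untreated infected controls. Tail-blood parasitemia followed to day 60; surviving aparasitemic mice at day 60 scored cured; mean survival time recorded.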

For series [10], the system named is Trypanosoma brucei rhodesiense. The series can be described thus: Antitrypanosomal activity against bloodstream Trypanosoma brucei rhodesiense STIB900 infected in NMRI mouse assessed as parasite free mouse survival at 25 mg/kg, po administered for 4 consecutive days from day 3 to 6 postinfection measured up to 60 days. More on the design: dose 25 mg/kg. The format is functional, organism-based. The procedure, abridged: as §2

Series [11] concerns Trypanosoma brucei rhodesiense. As to the kind of experiment: Antitrypanosomal activity against bloodstream Trypanosoma brucei rhodesiense STIB900 infected in NMRI mouse assessed as survival rate at 25 mg/kg, po administered 4 consecutive days from day 3 to 6 postinfection. The format is functional. The procedure, abridged:
as §1

Series [12] has as its system Trypanosoma brucei brucei. The series can be described thus: Antitrypanosomal activity against second-stage Trypanosoma brucei brucei GVR35 infected in african sleeping sickness CNS mouse model. The format is functional, organism-based.
Series [13] deals with Trypanosoma brucei rhodesiense. The series can be described thus: Antitrypanosomal activity against bloodstream Trypanosoma brucei rhodesiense STIB900 infected in NMRI mouse assessed as survival rate at 100 mg/kg, po administered 4 consecutive days from day 3 to 6 postinfection. The series is classed as functional. The procedure, abridged: as §1
The subject of series [14] is Trypanosoma brucei rhodesiense. As to the kind of experiment: Antitrypanosomal activity against bloodstream Trypanosoma brucei rhodesiense STIB900 infected in NMRI mouse assessed as parasite free mouse survival at 100 mg/kg, po administered for 4 consecutive days from day 3 to 6 postinfection measured up to 60 days. The series is classed as functional, organism-based. More on the design: dose 100 mg/kg.

The source made the active and inactive calls. The rule behind the calls is not given here.

As to `N=C(N)c1ccc(OCCCCCOc2ccc(C(=N)N)cc2)cc1` [PENTAMIDINE], the Survival in series [1] is >45 days.

Regarding `CO/N=C(\N)c1ccc(OCCCCCOc2ccc(/C(N)=N\OC)cn2)nc1`, the IC50 is 2.24 µM in series [2], > 100 µM in series [3], 25.9 µM in series [4] and > 185 µM in [6]. The selectivity ratio in series [5] is 2; in series [7], > 7; in series [8], > 83.

Regarding `N=C(N)c1cccc(OCCCCCOc2cccc(C(=N)N)n2)n1`, the IC50 in series [2] came out at 0.027 µM; in [3], 4.1 µM; in [4], 0.019 µM; in [6], 114 µM. For the same compound, the selectivity ratio in series [5] was found to be 28; in series [7], 6000; in series [8], 4220. The result in series [9] was inactive. Besides, in [1], the Survival turned out to be 22.5 days.

As for `N/C(=N\O)c1ccc(OCCCCCOc2ccc(/C(N)=N\O)cn2)nc1`, the half-maximal inhibitory concentration (IC50) is 6.5 µM in series [2], > 100 µM in series [3], 27.4 µM in series [4] and 16.4 µM in series [6]. Further, in series [10], the result was inactive. Moreover, the Survival in series [11] turned out to be 8.75 days. Further, the selectivity ratio was < 1 in [5], < 1 in series [7] and 3 in series [8].

For `CC(C)NC(=N)c1ccc(OCCCCCOc2ccc(C(=N)NC(C)C)nc2)cn1`, the IC50 in [2] turned out to be 0.006 µM; in series [3], 6 µM; in series [4], 0.034 µM; in [6], 148 µM. Also, the selectivity ratio in series [5] is 25; in series [7] it was 4350; in series [8], 24700. Besides, the result in [9] was inactive. The Survival in series [1] worked out at 18.5 days.

For `c1cc(C2=NCCN2)ncc1OCCCCCOc1ccc(C2=NCCN2)nc1`, the IC50 in [2] was 0.036 µM; in series [3], 36 µM; in [4], 0.17 µM; in series [6] it was 82.3 µM. In addition, the selectivity ratio in series [5] amounted to 2; in [7] it was 484; in [8], 2290. In addition, in [9], the result was inactive. Moreover, the Survival in series [1] is 12.75 days.

Regarding `c1cc(OCCCCCOc2ccc(C3=NCCN3)cn2)ncc1C1=NCCN1`, the IC50 in series [2] is 1.86 µM; in series [3], > 100 µM; in series [4], 1.42 µM; in [6], 111 µM. In addition, the selectivity ratio in series [5] amounted to 1; in series [7] it was 78; in series [8], 60.

As to `N/C(=N\O)c1cccc(OCCCCCOc2cccc(/C(N)=N/O)n2)n1`, the IC50 is 10.5 µM in series [2], > 50 µM in [3], 19 µM in [4] and 52.2 µM in [6]. Also, the selectivity ratio in series [5] was determined as 1; in [7], 3; in series [8], 5.

As for `CC(C)NC(=N)c1ccc(OCCCCCOc2ccc(C(=N)NC(C)C)cn2)nc1`, the IC50 was 0.256 µM in series [2], > 100 µM in series [3], 0.276 µM in series [4] and > 155 µM in series [6]. For the same compound, the values for the selectivity ratio in series [5], in series [7] and in [8] were 2, > 562 and > 605, respectively.

In the case of `N/C(=N/O)c1ccc(OCCCCCOc2ccc(/C(N)=N\O)nc2)cn1`, the IC50 in series [2] was > 10.7 µM; in series [3], > 100 µM; in series [4] it was 108 µM; in series [6] it was 166 µM. Also, the outcome in series [10] was Active. The Survival in series [11] was >60 days. The selectivity ratio in [5] is < 2; in [7], 2; in series [8] it was < 16. In [12], the result was inactive.

As to `N/C(=N\O)c1cc(OCCCCCOc2ccnc(/C(N)=N/O)c2)ccn1`, the Survival in series [13] amounted to 14.25 days. In addition, the IC50 in [2] was > 2.1 µM; in series [3], 45 µM; in series [4], 12 µM; in series [6] it was 159 µM. Further, the selectivity ratio in series [5] was 4; in series [7], 13; in series [8], < 76. Besides, the outcome in series [14] was inactive.

Regarding `N=C(N)c1ccc(OCCCCCOc2ccc(C(=N)N)cn2)nc1`, the IC50 in [2] stood at 0.329 µM; in series [3] it was 39 µM; in series [4], 0.07 µM; in [6] it was 137 µM. Further, the results for the selectivity ratio in series [5], in series [7] and in [8] were 4, 1960 and 416, respectively. Moreover, the result in series [9] was inactive. The Survival in series [1] is 17.75 days.

Consider `c1cc(OCCCCCOc2ccnc(C3=NCCN3)c2)cc(C2=NCCN2)n1`, for which the IC50 in [2] was 4.26 µM; in series [3] it was > 100 µM; in series [4] it was 12.5 µM; in series [6], 80.8 µM. The figures for the selectivity ratio in series [5], in series [7] and in series [8] were < 1, 6 and 19, respectively.

Regarding `c1cc(OCCCCCOc2cccc(C3=NCCN3)n2)nc(C2=NCCN2)c1`, the IC50 in [2] amounted to 0.568 µM; in [3], 24 µM; in [4] it was 3.07 µM; in [6], 14.6 µM. The selectivity ratio in series [5] is < 1; in series [7], 5; in series [8], 26.

`N=C(N)c1cc(OCCCCCOc2ccnc(C(=N)N)c2)ccn1`: the IC50 in series [2] came to 0.016 µM; in series [3], 38 µM; in series [4], 0.051 µM; in [6] it was 59.3 µM. Moreover, the results for the selectivity ratio in [5], in series [7] and in [8] were 2, 1160 and 3710, respectively. Further, in [9], the result was inactive. Also, the Survival in series [1] came to 14 days.

For the compound `CO/N=C(\N)c1cc(OCCCCCOc2ccnc(/C(N)=N/OC)c2)ccn1`, in series [13], the Survival stood at 11.75 days. The IC50 in series [2] was > 2 µM; in series [3], > 100 µM; in [4], 18.2 µM; in series [6], 138 µM. The selectivity ratio in series [5] is 1; in series [7], 8; in [8], < 69. Further, the outcome in series [14] was inactive.

`CO/N=C(/N)c1ccc(OCCCCCOc2ccc(/C(N)=N\OC)nc2)cn1`: the IC50 was 3.5 µM in [2], > 50 µM in [3], 51.2 µM in series [4] and 39.4 µM in series [6]. Further, the result in [10] was inactive. In addition, the Survival in series [11] amounted to 19.5 days. Further, the selectivity ratio in series [5] is < 1; in series [7], < 1; in series [8] it was 11.

For `CC(C)NC(=N)c1cc(OCCCCCOc2ccnc(C(=N)NC(C)C)c2)ccn1`, the IC50 is 1.33 µM in series [2], > 100 µM in series [3], 1.7 µM in series [4] and > 155 µM in series [6]. Also, the selectivity ratio is 2 in series [5], > 91 in [7] and > 117 in [8].
